The term Ki denotes the dissociation constant of the complex between target and ligand, obtained from inhibition or displacement.

Test [1] deals with 5-hydroxytryptamine receptor 2A (Homo sapiens, UniProt P28223). The test can be described thus: Displacement of [3H]-ketanserin from human 5-HT2A receptor expressed in CHOK1 cell membranes after 60 mins by microbeta scintillation counting method. Type of test: cell-based.
The target of test [2] is T1, 5-hydroxytryptamine receptor 1A (Homo sapiens, UniProt P08908).
T1 sequence (P08908 whole entry): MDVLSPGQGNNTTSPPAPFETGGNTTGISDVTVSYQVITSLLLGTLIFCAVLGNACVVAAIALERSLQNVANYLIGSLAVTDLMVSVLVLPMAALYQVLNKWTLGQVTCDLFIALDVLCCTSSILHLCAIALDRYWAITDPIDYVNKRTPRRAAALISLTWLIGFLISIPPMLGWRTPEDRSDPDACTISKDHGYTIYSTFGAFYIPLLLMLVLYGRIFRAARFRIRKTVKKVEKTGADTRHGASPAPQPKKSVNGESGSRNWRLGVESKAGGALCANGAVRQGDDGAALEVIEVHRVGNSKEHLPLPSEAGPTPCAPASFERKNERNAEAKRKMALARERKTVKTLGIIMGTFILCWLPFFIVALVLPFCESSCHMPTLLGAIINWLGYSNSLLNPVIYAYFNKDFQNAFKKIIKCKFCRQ
Nature of the test: Displacement of [3H]-8-OH-DPAT from human 5-HT1A receptor expressed in CHOK1 cell membranes after 60 mins by microbeta scintillation counting method. A digest of the protocol:
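Membranes from CHO-K1 cells stably expressing human receptor, 10 µg protein/well, in 50 mM Tris pH 7.4 with 10 mM MgSO4, 0.5 mM EDTA, 0.1% ascorbic acid. Compounds at 6 concentrations, 10^-10 to 10^-5 M final, in duplicate; 27 °C. GF/C filtration, cold Tris washes. Ki by one-site fit and Cheng–Prusoff.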
Background: Loss of bound radioactivity is the signal in a displacement assay; it reports binding, not function.

5-hydroxytryptamine receptor 2A, sequence (P28223 whole entry): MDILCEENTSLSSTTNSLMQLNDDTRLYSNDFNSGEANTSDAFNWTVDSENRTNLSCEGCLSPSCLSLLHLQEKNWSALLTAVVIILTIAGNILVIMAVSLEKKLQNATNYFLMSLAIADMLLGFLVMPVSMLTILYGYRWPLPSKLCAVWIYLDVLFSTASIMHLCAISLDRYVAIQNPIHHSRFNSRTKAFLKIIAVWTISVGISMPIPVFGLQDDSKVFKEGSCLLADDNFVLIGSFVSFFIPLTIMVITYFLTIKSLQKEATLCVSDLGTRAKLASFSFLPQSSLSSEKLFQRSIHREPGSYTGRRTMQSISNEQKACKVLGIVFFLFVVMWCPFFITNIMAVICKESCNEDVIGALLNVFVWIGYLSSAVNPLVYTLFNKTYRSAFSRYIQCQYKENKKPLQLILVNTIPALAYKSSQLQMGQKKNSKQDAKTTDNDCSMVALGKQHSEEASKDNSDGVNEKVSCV

Consider `CC(=O)c1c(C)cc2oc(=O)cc(C)c2c1OCCCCN1CCN(c2ccc([N+](=O)[O-])cc2)CC1`, for which the results for the Ki in test [1] and in test [2] were 46 nM and 33 nM, respectively.

For the compound `CC(=O)c1c(C)cc2oc(=O)cc(C)c2c1OCCCCN1CCN(c2ccc(Cl)cc2)CC1`, the Ki in test [1] was 1.7 nM; in test [2], 7 nM.

Take `Cc1cc(OCCCCN2CCN(c3cccc(Cl)c3Cl)CC2)c2c(C)cc(=O)oc2c1`: the Ki in test [1] worked out at 167 nM; in test [2] it was 8 nM.

Turning to `Cc1cc(OCCCN2CCN(c3ccncc3)CC2)c2c(C)cc(=O)oc2c1`, the figures for the Ki in test [1] and in test [2] were > 5000 nM and 450 nM, respectively.

Consider `CC(=O)c1c(C)cc2oc(=O)cc(C)c2c1OCCCN1CCN(c2cnccn2)CC1`, for which the Ki is 3000 nM in test [1] and 11 nM in test [2].

For `Cc1cc(OCCCN2CCOCC2)c2c(C)cc(=O)oc2c1`, the Ki in test [1] is > 10000 nM; in test [2], 1300 nM.

Turning to `Cc1cc(OCCCCN2CCN(c3ccc([N+](=O)[O-])cc3)CC2)c2c(C)cc(=O)oc2c1`, the Ki is > 10000 nM in test [1] and 809 nM in test [2].

On to `Cc1cc(OCCCCN2CCN(c3ccc(Cl)cc3)CC2)c2c(C)cc(=O)oc2c1`, for which the figures for the Ki in test [1] and in test [2] were 465 nM and 60 nM, respectively.

With `Cc1cc(OCCCCN2CCN(c3ccccc3C#N)CC2)c2c(C)cc(=O)oc2c1`, the Ki in test [1] came out at 112 nM; in test [2], 1.5 nM.

For the compound `Cc1cc(OCCCN2CCN(c3ccccc3C#N)CC2)c2c(C)cc(=O)oc2c1`, the inhibition constant Ki in test [1] stood at 200 nM; in test [2], 3 nM.

In the case of `CC(=O)c1c(C)cc2oc(=O)cc(C)c2c1OCCCCN1CCN(c2cccc(Cl)c2Cl)CC1`, the Ki in test [1] was 2650 nM; in test [2] it was 250 nM.

As to `COc1cccc(N2CCN(CCCCOc3c(C(C)=O)c(C)cc4oc(=O)cc(C)c34)CC2)c1`, the Ki was 520 nM in test [1] and 15 nM in test [2].

Turning to `COc1cccc(N2CCN(CCCCOc3cc(C)cc4oc(=O)cc(C)c34)CC2)c1`, the Ki was 184 nM in test [1] and 1 nM in test [2].

As to `Cc1cc(OCCCCN2CCN(c3cnccn3)CC2)c2c(C)cc(=O)oc2c1`, the Ki is 2300 nM in test [1] and 6.7 nM in test [2].

Turning to `CC(=O)c1c(C)cc2oc(=O)cc(C)c2c1OCCCN1CCN(c2ccc(Cl)cc2)CC1`, the values for the Ki in test [1] and in test [2] were 4 nM and 1.2 nM, respectively.

On to `CC(=O)c1c(C)cc2oc(=O)cc(C)c2c1OCCCN1CCN(c2ccc([N+](=O)[O-])cc2)CC1`, for which the results for the Ki in test [1] and in test [2] were 286 nM and 159 nM, respectively.

With `Cc1cc(OCCCCN2CCN(c3ccncc3)CC2)c2c(C)cc(=O)oc2c1`, the results for the Ki in test [1] and in test [2] were > 5000 nM and 389 nM, respectively.

For the compound `Cc1cc(OCCCN2CCN(c3ccccc3F)CC2)c2c(C)cc(=O)oc2c1`, the Ki was 55 nM in test [1] and 3 nM in test [2].

In the case of `CC(=O)c1c(C)cc2oc(=O)cc(C)c2c1OCCCN1CCN(c2ccccc2C#N)CC1`, the figures for the Ki in test [1] and in test [2] were 64 nM and 0.3 nM, respectively.

Regarding `CC(=O)c1c(C)cc2oc(=O)cc(C)c2c1OCCCCN1CCN(c2ccncc2)CC1`, the results for the inhibition constant (Ki) in test [1] and in test [2] were 1590 nM and 308 nM, respectively.

Turning to `CC(=O)c1c(C)cc2oc(=O)cc(C)c2c1OCCCN1CCOCC1`, the Ki is > 10000 nM in test [1] and 850 nM in test [2].

For the compound `CC(=O)c1c(C)cc2oc(=O)cc(C)c2c1OCCCCN1CCOCC1`, the figures for the Ki in test [1] and in test [2] were 4460 nM and 250 nM, respectively.

As to `Cc1cc(OCCCN2CCN(c3cnccn3)CC2)c2c(C)cc(=O)oc2c1`, the figures for the Ki in test [1] and in test [2] were 4570 nM and 186 nM, respectively.

Turning to `CC(=O)c1c(C)cc2oc(=O)cc(C)c2c1OCCCCN1CCN(c2cnccn2)CC1`, the values for the Ki in test [1] and in test [2] were 2500 nM and 4.8 nM, respectively.

With `CC(=O)c1c(C)cc2oc(=O)cc(C)c2c1OCCCN1CCN(c2ccncc2)CC1`, the Ki was > 10000 nM in test [1] and 154 nM in test [2].

With `Cc1cc(OCCCCN2CCOCC2)c2c(C)cc(=O)oc2c1`, the Ki is > 10000 nM in test [1] and 3500 nM in test [2].

As for `Cc1cc(OCCCN2CCN(c3ccc([N+](=O)[O-])cc3)CC2)c2c(C)cc(=O)oc2c1`, the Ki in test [1] was > 10000 nM; in test [2], 1210 nM.

On to `Cc1cc(OCCCN2CCN(c3ccc(Cl)cc3)CC2)c2c(C)cc(=O)oc2c1`, for which the Ki in test [1] is 70 nM; in test [2], 161 nM.

Regarding `Cc1cc(OCCCN2CCN(c3cccc(Cl)c3Cl)CC2)c2c(C)cc(=O)oc2c1`, the values for the inhibition constant Ki in test [1] and in test [2] were 42 nM and 4 nM, respectively.

As for `CC(=O)c1c(C)cc2oc(=O)cc(C)c2c1OCCCN1CCN(c2ccccc2F)CC1`, the Ki came to 28 nM in test [1] and 0.3 nM in test [2].

As to `CC(=O)c1c(C)cc2oc(=O)cc(C)c2c1OCCCCN1CCN(c2ccccc2F)CC1`, the Ki was 9 nM in test [1] and 0.7 nM in test [2].

Consider `COc1cccc(N2CCN(CCCOc3c(C(C)=O)c(C)cc4oc(=O)cc(C)c34)CC2)c1`, for which the figures for the Ki in test [1] and in test [2] were 48 nM and 0.4 nM, respectively.

Take `CC(=O)c1c(C)cc2oc(=O)cc(C)c2c1OCCCN1CCN(c2cccc(Cl)c2Cl)CC1`: the Ki in test [1] was found to be 66 nM; in test [2] it was 0.4 nM.

On to `Cc1cc(OCCCCN2CCN(c3ccccc3F)CC2)c2c(C)cc(=O)oc2c1`, for which the Ki in test [1] worked out at 120 nM; in test [2] it was 1.7 nM.

As for `COc1cccc(N2CCN(CCCOc3cc(C)cc4oc(=O)cc(C)c34)CC2)c1`, the Ki in test [1] came out at 106 nM; in test [2], 6 nM.

(Values after ChEMBL document CHEMBL4261553 (Medchemcomm, 2017).)
